Reference: ChEMBL document CHEMBL1137526, “The design and synthesis of N-1-alkylated-5-aminoarylalkylsubstituted-6-methyluracils as potential non-nucleoside HIV-1 RT inhibitors” (Bioorg Med Chem, 2007)
Activity calls are given as the source filed them. The rule behind the calls is not given here.

Biological target: Human immunodeficiency virus type 1 reverse transcriptase (Human immunodeficiency virus 1, UniProt Q72547)
Assay: Inhibition of HIV1 reverse transcriptase by ELISA
In short: (§1)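 Recombinant HIV-1 RT, non-radioactive ELISA. Oligo(dT) attached through its 5'-phosphate to the plate acts as primer on a poly(A) template (10 µg/ml). Read-out by streptavidin-alkaline phosphatase with PNPP.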

Question: For `Cc1ccc(NCc2c(C)n(COCc3ccccc3)c(=O)[nH]c2=O)cc1`, which IC50 is on record?
Answer: The IC50 was 13.8 µM.

Question: `CCOCn1c(C)c(CNc2ccccn2)c(=O)[nH]c1=O` was tested. Which IC50 did it give?
Answer: The IC50 was 54.7 µM.

Question: `CCOCn1c(C)c(CNc2ccccc2[N+](=O)[O-])c(=O)[nH]c1=O` was tested. Which IC50 did it give?
Answer: The IC50 was over 100 µM.

Question: For `Cc1c(CN(C)c2ccccc2)c(=O)[nH]c(=O)n1COCc1ccccc1`, which IC50 is on record?
Answer: Its IC50 is 3.49 µM.

Question: `CCOCn1c(C)c(CNc2cc(C)ccc2C)c(=O)[nH]c1=O` was tested. Which IC50 did it give?
Answer: The IC50 was 26.2 µM.

Question: How did the IC50 turn out when `CCOCn1c(C)c(CNc2cc(Cl)c(Cl)cc2Cl)c(=O)[nH]c1=O` was run?
Answer: Its IC50 is 0.82 µM.

Question: For `Cc1c(CNC2CCCCC2)c(=O)[nH]c(=O)n1COCc1ccccc1`, which IC50 is on record?
Answer: The IC50 was 5.09 µM.

Question: How did the IC50 turn out when `Cc1c(CNc2cc(Cl)c(Cl)cc2Cl)c(=O)[nH]c(=O)n1COCc1ccccc1` was run?
Answer: The IC50 was over 100 µM.

Biological target: Human immunodeficiency virus type 1 reverse transcriptase (Human immunodeficiency virus 1) (UniProt Q72547)
Assay: Inhibition of HIV1 reverse transcriptase upto 100 uM by ELISA
In short: as §1

Question: Which Activity does the source give for `Cc1c(CNc2ccc([N+](=O)[O-])cc2)c(=O)[nH]c(=O)n1COCc1ccccc1` here?
Answer: The Activity was “inactive”.

Question: How did the Activity turn out when `CCOCn1c(C)c(CNc2cccc([N+](=O)[O-])c2)c(=O)[nH]c1=O` was run?
Answer: The Activity was “inactive”.

Question: Which Activity does the source give for `CCOCn1c(C)c(CNc2c(C)cccc2C)c(=O)[nH]c1=O` here?
Answer: Its Activity is “inactive”.

Question: `CCOCn1c(C)c(CNc2ncccn2)c(=O)[nH]c1=O` was tested. Which Activity did it give?
Answer: Its Activity is “inactive”.

Question: Which Activity does the source give for `Cc1c(CNc2cccc([N+](=O)[O-])c2)c(=O)[nH]c(=O)n1COCc1ccccc1` here?
Answer: The Activity was “inactive”.

Question: How did the Activity turn out when `CCOCn1c(C)c(CNC2CCCCC2)c(=O)[nH]c1=O` was run?
Answer: The Activity was “inactive”.

Question: Which Activity does the source give for `CCOCn1c(C)c(CNc2c(Cl)cc(Cl)cc2Cl)c(=O)[nH]c1=O` here?
Answer: Its Activity is “inactive”.

Question: Which Activity does the source give for `CCOCn1c(C)c(CN(C)c2ccccc2)c(=O)[nH]c1=O` here?
Answer: Its Activity is “inactive”.

Question: For `CCOCn1c(C)c(CNc2ccc(C)cc2)c(=O)[nH]c1=O`, which Activity is on record?
Answer: The Activity was “inactive”.

Question: `CCOCn1c(C)c(CNc2ccc([N+](=O)[O-])cc2)c(=O)[nH]c1=O` was tested. Which Activity did it give?
Answer: Its Activity is “inactive”.

Question: Which Activity does the source give for `CCOCn1c(C)c(CNc2cccc3ccccc23)c(=O)[nH]c1=O` here?
Answer: The Activity was “inactive”.

Question: For `Cc1c(CNc2c(Cl)cc(Cl)cc2Cl)c(=O)[nH]c(=O)n1COCc1ccccc1`, which Activity is on record?
Answer: Its Activity is “inactive”.

Question: For `Cc1c(CNc2ccccc2[N+](=O)[O-])c(=O)[nH]c(=O)n1COCc1ccccc1`, which Activity is on record?
Answer: Its Activity is “inactive”.
